These results are taken from ChEMBL document CHEMBL4513216, “Probing the Open Global Health Chemical Diversity Library for Multistage-Active Starting Points for Next-Generation Antimalarials” (ACS Infect Dis, 2020).

A short description of the data set: Toxicity liver stage against HepG2, at 10uM. The data set is classed as cell-based. Set-up: test concentration 10 uM, cell line HepG2-A16-CD81EGFP. The settings on record: human, HepG2-A16-CD81EGFP cells; read-out: INHIBITION
In short, it runs like this: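 Uninfected HepG2-A16-CD81EGFP cells, 3 × 10^3 per well, 1536-well, plated on prespotted compound at 10 μM final, parasite-free screening media added to match infected plates; puromycin 10 μM positive, DMSO 0.5% negative; run in parallel with 48 h PbLuc assay at 37 °C, 5% CO2; viability by CellTiter-Glo luminescence, normalized to controls.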
As for `O=C1NCCCCC1Sc1nnc(C2CC2)n1C1CC1` (stereo unspecified), the cytotoxicity at 10 µM is -6%.
In the case of `Cc1ccc(C(=O)N2CC(=O)N(Cc3ccco3)CC(O)C2)cc1` (stereo unspecified), the cytotoxicity at 10 µM is -0.817%.
`CN(C)c1no[n+]([O-])c1-c1ccccc1`: the cytotoxicity at 10 µM was 15.8%.
For `Cc1c(C2SCC(=O)Nc3c2cnn3C(C)(C)C)cnn1C` (stereo unspecified) the value was -1.21%; for `O=C(CCc1nc2cc(Br)cnc2[nH]1)NCc1cccnc1`, -0.874%; for `O=C(NC1(c2nc(C3CC3)no2)CCCCC1)c1ccncc1`, -7.12%.
As to `CCOC(=O)CCC(=O)N1CCC(CSCc2ccco2)CC1`, the cytotoxicity at 10 µM is -10.3%.
Consider `O=C(Cc1csc(-c2ccccc2)n1)N[C@@H](C(=O)O)c1ccccc1`, for which the cytotoxicity at 10 µM came out at 6.56%.
For `COCC1CN(S(C)(=O)=O)Cc2ncn(CC3CC3)c21` (stereo unspecified) the value was 1.68%; for `CS(=O)(=O)NCc1n[nH]c2c1CCN(C(=O)c1ccsc1)C2`, 4.01%.
As for `CC(C)NC(=O)N1CC[C@@H]2CN(Cc3cccc(Cl)c3)S(=O)(=O)[C@@H]2CC1`, the cytotoxicity at 10 µM is 4.71%.
For the compound `CC(C)NC(=O)c1nnc2ccc(N3CCOCC3)cc2n1`, the cytotoxicity at 10 µM worked out at 1.86%.
In the case of `CCN(CC)Cc1nnc2sc(C(C)Oc3ccccc3)nn12` (stereo unspecified), the cytotoxicity at 10 µM turned out to be 8.35%.
With `CC(=O)NCC(=O)N1CCOCC(Cc2ccc3c(ccn3C)c2)C1` (stereo unspecified), the cytotoxicity at 10 µM came to 1.89%.
Under `Cc1ncsc1C(=O)NCc1ccc(-c2n[nH]cc2C(=O)N(C)C)cc1` stands 0.522%.
For `CN(C)S(=O)(=O)N1CC(c2ccnc(Nc3ccccn3)n2)C1` the value was 8.84%; for `CN1CCC(c2cncc(C(=O)NCc3ccc(F)cc3)n2)CC1`, -8.11%; for `O=C(NCC1CC1)c1cc(C2CC2)nc2onc(C3CCCNC3)c12` (stereo unspecified), 4.98%.
Turning to `Cc1cnn(CC(C)NCc2cccnc2)c1` (stereo unspecified), the cytotoxicity at 10 µM was -3.3%.
For `CCCN(CCC)C(=O)c1sc(C)nc1C` the value was 3.05%.
For `CC(NCCCN1CCCC1=O)c1ccc(F)cc1N(C)C` (stereo unspecified) the value was -2.78%.
In the case of `Cc1ccc(O)c(C(=O)NCCS(=O)(=O)Cc2ccccc2)c1`, the cytotoxicity at 10 µM was found to be 4.57%.
Under `CN1CCOC(C(=O)Nc2nnc(Cc3ccc(F)cc3)[nH]2)C1` (stereo unspecified) stands -4.95%; under `COc1ccc(NC(=O)CN2CCS(=O)(=O)CC2)cn1`, 11.8%; under `Cc1nc(C(C)(C)NCc2nnc(C(C)C)o2)sc1C`, 6.35%.
For `CCc1nnsc1C(=O)N1CCOC(c2nc(C(C)C)n[nH]2)C1` (stereo unspecified), the cytotoxicity at 10 µM was determined as 1.23%.
Under `Cc1cc(C2CCCN(C(=O)COc3ccc(F)cc3)C2)n[nH]1` (stereo unspecified) stands 3.59%; under `CCOC(C)c1nc(CNc2cccc(Cl)c2OC)cs1` (stereo unspecified), 6.16%; under `NC(=O)CN(CC(=O)NCc1cccc(Cl)c1)C1CCCC1`, -0.979%.
For `CCOCCCC(=O)N1CCN(c2cccc(OC)c2)C(C)C1` (stereo unspecified), the cytotoxicity at 10 µM came to 0.0272%.
Under `CCc1nnc2n1CCN(C(=O)CCOc1cc(C)ccc1C)C2` stands -11.3%; under `CN(Cc1noc(C(C)(C)C)n1)Cc1ccccc1N1CCCC1`, -1.78%; under `O=C(NCCCNC(=O)c1ccc(F)cc1F)c1cccc(O)c1`, 2.9%.
Under `CNc1cc(N2CCCC2CNCc2cccnc2)ncn1` (stereo unspecified) stands -11.5%.
Under `Cc1cc(C(=O)Nc2cccn(Cc3ccc(F)cc3)c2=O)on1` stands 5.38%; under `COCCn1cc(NCc2cccc3cn[nH]c23)cn1`, -3.31%; under `Cc1sc2nc(SC(C)c3nc(C(C)C)no3)nc(N)c2c1C` (stereo unspecified), -2.4%.
Consider `CS(=O)(=O)c1nccn1Cc1ccc(Cl)cc1`, for which the cytotoxicity at 10 µM is -10.4%.
Under `N#Cc1ccc(S(=O)(=O)N2CC(CC(=O)O)c3ccccc32)cc1` (stereo unspecified) stands 0.513%; under `CN(CCC(F)(F)F)Cc1nc2ccccc2c(=O)[nH]1`, -5.61%; under `c1ccc2nc(N3CCCC(Cn4cncn4)C3)cnc2c1` (stereo unspecified), 5.46%.
For `COc1cccc(CN(C)Cc2cccc(C#N)c2)c1OC` the value was -7.82%.
For `O=S(=O)(CCNCc1ccc2c(c1)CCO2)N1CCOCC1` the value was -9.61%; for `Cn1c(CNc2c(F)cccc2-n2cccn2)cc(=O)n(C)c1=O`, -7.79%.
For the compound `CN(CCN1CCOCC1)C(=O)CCc1cccc(Cl)c1`, the cytotoxicity at 10 µM is -6.57%.
In the case of `CCc1ccc(C(=O)N2CCC(c3nncn3CC)CC2)cc1`, the cytotoxicity at 10 µM was -2.95%.
As to `c1cc(C2CCCN2Cc2nnnn2C2CC2)cs1` (stereo unspecified), the cytotoxicity at 10 µM is -8.86%.
Take `Cc1cccc(CCC(=O)N2CCOCC2c2c(C)n[nH]c2C)c1` (stereo unspecified): the cytotoxicity at 10 µM is -13.3%.
In the case of `CCN1CC(C(=O)NCc2ccnc(-n3ccnc3C)c2)CC1=O` (stereo unspecified), the cytotoxicity at 10 µM is -25.5%.
On to `O=C(C1CCOCC1)N1CCc2ncc(CN3CCCCC3)n2CC1`, for which the cytotoxicity at 10 µM is -78.4%.
For `Cn1cc(N2CCC3(CCCN(Cc4ccoc4)C3)C2=O)cn1` (stereo unspecified) the value was -77%; for `COc1c(C)cc(S(=O)(=O)NCC2CNCCOC2)cc1C` (stereo unspecified), -3.53%.
For `CCCn1nccc1C(=O)N1CCN(C(=O)C2CC2)[C@@H]2CS(=O)(=O)C[C@@H]21` the value was 4.05%; for `CCN(CCn1cccn1)Cc1nc(-c2cccc(C)c2)oc1C`, 0.0489%.
Regarding `Cn1nccc1C(=O)N1CCN(C(=O)C2CCC2)[C@@H]2CS(=O)(=O)C[C@@H]21`, the cytotoxicity at 10 µM was 4.86%.
Under `Cc1noc([C@@H]2CCCN2C(=O)C2CCN(CC(N)=O)CC2)n1` stands 3.96%.
For `CCc1cc(N(C)Cc2ccno2)n2nc(C)c(C)c2n1`, the cytotoxicity at 10 µM is 1.35%.
Under `Cc1ccc(N2CCC(C(O)Cc3ccccc3)CC2)nn1` (stereo unspecified) stands -3.43%; under `COCc1noc(Cn2ncn3cccc3c2=O)n1`, -5.56%; under `O=C(CN1CCC2(CCCN(CCO)C2=O)C1)NCCc1ccccc1` (stereo unspecified), 0.174%.
Turning to `COc1ccc(-c2ccccc2CCN)c(OC)c1`, the cytotoxicity at 10 µM worked out at 8.95%.
Under `Cc1csc2c(=O)n(CCN3CCC(c4ccccc4)CC3)cnc12` stands 1.2%; under `CC1(C)CN(CC(=O)NCc2ccccc2F)C[C@]1(C)O`, -1.84%.
As to `CC1(C)CC(N2CCN(C3CCCC3)C(CCO)C2)CC(C)(C)C1` (stereo unspecified), the cytotoxicity at 10 µM was -7.19%.
Under `Cc1cc(N2CCN(C(=O)c3cnn(C(C)C)c3)CC2)nc(N)n1` stands -2.82%.
Under `CSCc1noc(CN(C)C(C)c2nc(C)sc2C)n1` (stereo unspecified) stands 8.2%; under `COc1ccc(C(C(=O)O)N2CCC(O)(c3cccnc3)CC2)cc1Cl` (stereo unspecified), 4.57%.
For `CC(C)=CCn1ncc(N2CCCCC2)cc1=O` the value was -9.48%; for `O=C(CCc1cc(O)no1)N1CCC(Cc2ccc(F)cc2)CC1`, -0.505%.
For the compound `Cc1cc(CC(=O)N2CCN(CC3CC3)[C@@H]3CS(=O)(=O)C[C@@H]32)ccc1F`, the cytotoxicity at 10 µM was 5.17%.
Turning to `CC(C)C1CN(c2ncc(F)cn2)CCC(=O)N1Cc1ccc(F)cc1` (stereo unspecified), the cytotoxicity at 10 µM was 16.9%.
Under `COCC1CCN(C(=O)c2cccc(S(=O)(=O)NCC3(C)COC3)c2)C1` (stereo unspecified) stands 3.82%.
For the compound `Cc1nccnc1N1CC[C@@H](NC(=O)c2cnccn2)[C@H](O)C1`, the cytotoxicity at 10 µM was -11.3%.
With `CCOc1cc(C)nc(N2CCN(C(=O)c3cnc[nH]3)CC2)n1`, the cytotoxicity at 10 µM was -11.8%.
Under `CC(C)c1ccc(CCC(=O)N2CCOCC2c2ncon2)cc1` (stereo unspecified) stands -4.56%; under `COc1ccc(OC)c(CNCc2ccnc(N3CCOCC3)c2)c1`, 1.27%; under `Cc1ncsc1C(=O)N(Cc1ccccn1)C1CC1`, -11.2%.
For `Cc1ccc2oc(C(=O)N3CCCC(n4nc(C)nc4C)C3)cc2n1` (stereo unspecified) the value was -7.39%.
Consider `Cc1nnc2n1CCN(C(C(=O)NC1CC1)c1ccc(F)cc1)C2` (stereo unspecified), for which the cytotoxicity at 10 µM was -6.6%.
For `C=C(C)CN(CC)C(=O)CN(C)C1CCc2ccccc21` (stereo unspecified) the value was -11.6%.
Under `CCc1nc(CN2CCN(C(=O)C3(C#N)CCCC3)CC2)cs1` stands 0.38%; under `CCN1CCN(C2CCN(CC(=O)NCC(F)(F)F)CC2)C1=O`, -2.99%.
Under `Cc1nn(C)c(C)c1C1CCCN1C(=O)c1cnc2onc(C)c2c1` (stereo unspecified) stands -8.48%; under `FC(F)(F)Cn1ccnc1CNCC1CCCN1c1cccnn1` (stereo unspecified), -26.6%; under `O=C(Nc1ccc(F)cc1)N1CCN(Cc2noc(C3CC3)n2)CC1`, -18.1%.
With `O=C(NCCN1CCCCC1)c1ccn(-c2ccc(F)cc2)n1`, the cytotoxicity at 10 µM is -8.05%.
In the case of `Cc1nc(C)n(C2CCCN(C(=O)c3ccn(C(C)C)n3)C2)n1` (stereo unspecified), the cytotoxicity at 10 µM is -22.6%.
Under `Cc1cc(CN2CCN(C(=O)NCc3nc(C)cs3)CC2)on1` stands -5.01%; under `COCCN1CC(C(=O)NCc2ccnc(-n3cccn3)c2)CC1=O` (stereo unspecified), -5.07%.
For `O=C1CC(N(C(=O)c2ccc3c(c2)CCC3)C2CC2)C(=O)N1` (stereo unspecified) the value was -1.99%.
On to `CO[C@H]1CC[C@H]2[C@H]1OCCN2CCOCc1ccccc1`, for which the cytotoxicity at 10 µM was -114%.
Under `COCCNC(=O)[C@H]1CN(Cc2nccs2)C[C@H]2OCC[C@@H]12` stands -11.6%; under `c1ccc(CN2CCc3nnc(CN4CCCCC4)n3CC2)nc1`, 3.73%; under `CCc1ccc(CN2C[C@@H](c3nc(C)no3)C[C@H]3OCC[C@H]32)o1`, -75.8%.
For `C=c1occc1=C1NC(c2cccc(CN3CCOCC3)c2)=NO1` the value was -5.92%; for `CCC12CN3CC(C)(CN(C1)C3c1[nH]c(=O)[nH]c(=O)c1C)C2=O` (stereo unspecified), 6.35%.
